# Source: ChEMBL document CHEMBL1833937, “Structure-based design of pseudopeptidic inhibitors for SIRT1 and SIRT2” (J Med Chem, 2011)
# Calls of active or inactive are those of the source. The calls are words filed in the database; no cut-off is given here. Where a SMILES comes first, the peptide text is derived from it. [ ]: non-standard residue; d: D form. Lys(Thioacetyl) = CC(=S)NCCCC[C@H](N)C(=O)O
# Assays:
# [1] = target: T1, NAD-dependent protein deacetylase sirtuin-1 (Homo sapiens, UniProt Q96EB6); experiment: Inhibition of recombinant GST-tagged SIRT1 after 1 hr by Fluor de Lys-based fluorescence assay
# T1 sequence (Q96EB6 whole entry): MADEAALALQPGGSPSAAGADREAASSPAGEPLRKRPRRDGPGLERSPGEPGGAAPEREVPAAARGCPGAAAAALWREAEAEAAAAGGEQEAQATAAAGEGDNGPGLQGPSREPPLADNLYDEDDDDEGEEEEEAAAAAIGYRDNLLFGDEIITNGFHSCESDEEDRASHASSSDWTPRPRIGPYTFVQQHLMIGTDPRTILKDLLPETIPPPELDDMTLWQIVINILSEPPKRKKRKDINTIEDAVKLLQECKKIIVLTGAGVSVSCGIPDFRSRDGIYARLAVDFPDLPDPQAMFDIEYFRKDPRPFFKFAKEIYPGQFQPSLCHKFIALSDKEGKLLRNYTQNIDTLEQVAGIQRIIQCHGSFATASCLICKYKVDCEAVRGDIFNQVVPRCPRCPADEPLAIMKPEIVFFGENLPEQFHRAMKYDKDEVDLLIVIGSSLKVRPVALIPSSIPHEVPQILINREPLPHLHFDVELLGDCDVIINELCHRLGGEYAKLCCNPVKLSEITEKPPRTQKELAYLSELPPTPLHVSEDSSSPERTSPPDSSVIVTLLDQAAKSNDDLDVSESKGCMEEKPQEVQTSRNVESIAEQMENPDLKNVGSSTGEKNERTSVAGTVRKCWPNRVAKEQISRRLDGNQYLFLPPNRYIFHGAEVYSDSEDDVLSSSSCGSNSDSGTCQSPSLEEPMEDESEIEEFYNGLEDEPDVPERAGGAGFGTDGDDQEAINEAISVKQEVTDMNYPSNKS
# Summary of the method: (§1)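 Fluor de Lys deacetylation: GST-SIRT1 with KI177 substrate at 40 μM or GST-SIRT2 with KI179 substrate at 138 μM (70% of Km; Km 58 and 198 μM), 500 μM NAD+, assay buffer with 1 mg/mL BSA, DMSO 2.5 μL per 50 μL. Substrate, NAD+ and compound preincubated 5 min rt; enzyme starts reaction, 1 h 37 °C. Developer plus 2 mM nicotinamide, 45 min 37 °C; ex 355/em 460 nm. IC50 from 9-point dose-response (0.0001–2000 μM), at least three repeats.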
# [2] = target: T2, NAD-dependent protein deacetylase sirtuin-2 (Homo sapiens, UniProt Q8IXJ6); experiment: Inhibition of recombinant GST-tagged SIRT2 after 1 hr by Fluor de Lys-based fluorescence assay; summary of the method: as §1
# T2 sequence (Q8IXJ6 whole entry): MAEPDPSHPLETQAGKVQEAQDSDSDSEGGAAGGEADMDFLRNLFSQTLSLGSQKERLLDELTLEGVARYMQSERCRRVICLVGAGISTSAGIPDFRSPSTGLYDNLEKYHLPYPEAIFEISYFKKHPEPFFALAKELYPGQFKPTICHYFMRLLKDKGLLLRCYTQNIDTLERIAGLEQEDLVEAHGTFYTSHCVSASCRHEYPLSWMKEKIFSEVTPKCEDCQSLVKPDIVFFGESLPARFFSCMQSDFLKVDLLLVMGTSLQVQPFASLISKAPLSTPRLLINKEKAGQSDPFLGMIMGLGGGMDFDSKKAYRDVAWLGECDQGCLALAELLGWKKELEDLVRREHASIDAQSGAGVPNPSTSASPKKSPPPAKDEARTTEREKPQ
# [3] = target: Histone deacetylase (Homo sapiens) (UniProt Q13547+O15379+Q9UBN7+Q92769+Q9UQL6+Q8WUI4+Q9BY41+Q96DB2+P56524+Q9UKV0+Q969S8); experiment: Inhibition of HDAC in human HeLa nuclear extract at 200 uM after 1 hr by Fluor de Lys-based fluorescence assay; format: protein assay
# Summary of the method: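 HeLa nuclear extract as HDAC source, 50 μM acetylated Fluor de Lys HDAC substrate, compounds 200 μM in HDAC assay buffer; substrate addition starts reaction, 1 h at 37 °C. Developer plus […], 15 min at 25 °C; fluorescence ex 355/em 460 nm. Run twice; means and standard deviations.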
# [4] = target: T3, NAD-dependent protein deacetylase sirtuin-1 (Homo sapiens) (UniProt Q96EB6); experiment: Inhibition of recombinant GST-tagged SIRT1 at 200 uM after 1 hr by Fluor de Lys-based fluorescence assay
# T3 sequence (whole entry): T1 sequence (Q96EB6 whole entry)
# Summary of the method: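 Single-point Fluor de Lys test at 200 μM: GST-SIRT1 (40 μM KI177 substrate) or GST-SIRT2 (138 μM KI179 substrate), 500 μM NAD+, BSA-supplemented buffer, 5 min rt preincubation, enzyme-started 1 h at 37 °C. Developer with 2 mM nicotinamide 45 min 37 °C; fluorescence ex 355/em 460 nm. Percent inhibition ± standard deviation.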
# [5] = target: T3, NAD-dependent protein deacetylase sirtuin-1 (Homo sapiens); experiment: Inhibition of human SIRT1 in SH-SY5Y cells assessed as increase in p53 acetylation level at 10 uM after 5 hrs by Western blot analysis in presence of etoposide-induced DNA damage; format: cell-based
# Summary of the method: (§2)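 Cells seeded at 10^5 per well and treated 24 h later with compound plus etoposide together for 5 h. Lysates (M-PER) cleared 16000g 20 min, equal protein on 4–12% SDS-PAGE, blotted to nitrocellulose, probed with rabbit monoclonal anti-acetyl-p53 (K382), actin as loading control, HRP secondary and chemiluminescence.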
# [6] = system: SH-SY5Y; experiment: Cytotoxicity against human SH-SY5Y cells at 10 uM by LDH assay; format: functional, cell-based
# Summary of the method: (§3)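 After plating at 10^5 cells/well and 24 h attachment, cells exposed 5 h to compound together with etoposide; cytotoxicity read as lactate dehydrogenase released into culture medium by a commercial LDH kit.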
# [7] = Cytotoxicity against human astrocytes at 10 uM by LDH assay; format: cell-based; settings: astrocyte; summary of the method: as §3
# [8] = target: T3, NAD-dependent protein deacetylase sirtuin-1 (Homo sapiens); experiment: Inhibition of human SIRT1 in human astrocytes assessed as increase in p53 acetylation level at 10 uM after 5 hrs by Western blot analysis in presence of etoposide-induced DNA damage; format: cell-based; summary of the method: as §2
# [9] = Cytotoxicity against human ARPE19 cells at 10 uM by LDH assay; format: cell-based; settings: arpe-19, 10 µM; summary of the method: as §3
# [10] = target: T3, NAD-dependent protein deacetylase sirtuin-1 (Homo sapiens); experiment: Inhibition of human SIRT1 in ARPE19 cells assessed as increase in p53 acetylation level at 10 uM after 5 hrs by Western blot analysis in presence of etoposide-induced DNA damage; format: cell-based; summary of the method: as §2
# [11] = target: T3, NAD-dependent protein deacetylase sirtuin-1 (Homo sapiens); experiment: Inhibition of human SIRT1 in SH-SY5Y cells assessed as increase in p53 acetylation level at 100 uM after 5 hrs by Western blot analysis in presence of etoposide-induced DNA damage; format: cell-based; summary of the method: as §2
# [12] = system: SH-SY5Y; experiment: Cytotoxicity against human SH-SY5Y cells at 100 uM by LDH assay; format: functional, cell-based; summary of the method: as §3
SMILES,IC50 [1] [µM],IC50 [2] [µM],inhibition [3] [%],further results
COC(=O)[C@H](C)NC(=O)[C@H](CCCCNC(C)=S)NC(=O)[C@H](C)NC(C)=O,1,13,–,–
CC(=S)NCCCC[C@H](NC(=O)CCc1ccccc1F)C(=O)N[C@@H](C)C(=O)O,1.3,27,16.3,–
CNC(=O)[C@H](C)NC(=O)[C@H](CCCCNC(C)=S)NC(=O)[C@H](C)NC(C)=O,0.4,2.9,–,–
CC(=S)NCCCC[C@H](NC(=O)[C@H](C)NC(=O)OC(C)(C)C)C(=O)N[C@@H](C)C(=O)O,0.77,6.5,10.1,–
CC(=S)NCCCC[C@H](N)C(=O)N[C@@H](C)C(=O)O,–,–,–,inhibition [4]: 46.9%
CC(=S)NCCCC[C@H](NC(=O)OCc1ccccc1)C(=O)Nc1ccccc1F,7.4,16,1.4,–
CC(=S)NCCCC[C@H](NC(=O)CCc1ccccc1)C(=O)N[C@@H](C)C(=O)O,0.99,56,8.5,–
CC(=S)NCCCC[C@H](NC(=O)OCc1ccccc1)C(=O)N[C@@H](C)C(=O)O,1.3,17,3.9,Activity [5]: Active; Activity [6]: inactive
CC(=S)NCCCC[C@H](NC(=O)CCc1ccccc1O)C(=O)N[C@@H](C)C(=O)O,1,53,5.6,–
CC(=S)NCCCC[C@H](NC(=O)OCc1ccccc1)C(=O)NC1CCCCC1,23,–,75.4,–
COC(=O)[C@H](C)NC(=O)[C@H](CCCCNC(C)=S)NC(C)=O,51,862,–,–
CC(=S)NCCCC[C@H](NC(=O)OCc1ccccc1)C(=O)NCC(=O)c1ccccc1,1.6,4.3,5.1,Activity [5]: Active; Activity [7]: Non-toxic; Activity [8]: Active; Activity [6]: inactive; Activity [9]: Non-toxic; Activity [10]: Active
CC(=S)NCCCC[C@H](NC(=O)OCc1ccccc1)C(=O)Nc1ccccc1O,5.1,7.4,1.9,–
CC(=S)NCCCC[C@H](NC(=O)[C@@H]1CCCN(C(=O)OC(C)(C)C)C1)C(=O)N[C@@H](C)C(=O)O,0.97,13,23.7,Activity [11]: Active; Activity [5]: Active; Activity [12]: inactive; Activity [6]: inactive
CC(=O)N1CCC[C@H]1C(=O)N[C@@H](CCCCNC(C)=S)C(=O)N[C@@H](C)C(=O)O,0.37,31,–,–
CC(=S)NCCCC[C@H](NC(=O)OCc1ccccc1)C(=O)Nc1ccccc1,9.9,15,2.5,–
CC(=S)NCCCC[C@H](NC(=O)[C@H](C)N)C(=O)N[C@@H](C)C(=O)O,0.66,36,–,–
CSCC[C@H](NC(=O)[C@H](CC(C)C)NC(=O)[C@H](CCCCNC(C)=S)NC(=O)[C@H](CCCCN)NC(=O)[C@@H](N)Cc1cnc[nH]1)C(=O)O (H-HK[Lys(Thioacetyl)]LM-OH),0.31,6.3,–,–
CC(=S)NCCCC[C@H](NC(=O)[C@H](N)Cc1ccccc1)C(=O)N[C@@H](C)C(=O)O,18,–,7.6,–
